# In ChEMBL document CHEMBL1759881, “Synthesis and anti-inflammatory activity of ent-kaurene derivatives” (Eur J Med Chem, 2011):
# Key:
# [1] = test system: RAW264.7; experiment: Antiinflammatory activity in mouse RAW264.7 cells assessed as inhibition of LPS-induced nitric oxide release pretreated for 15 mins before LPS challenge measured after 24 hrs by Griess method; type: functional, cell-based
# Summary of the method: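 RAW 264.7 cells pre-incubated 15 min with compound (1–25 range in the table; 1, 5, 10, 25, 50 for dose-response) or DMSO vehicle, then LPS 250 ng/ml for 24 h. Nitrite in supernatant measured by Griess reagent, absorbance at 548 nm against NaNO2 standard. IC50 is the concentration giving 50% inhibition of NO release. Means ± SD of three independent experiments in triplicate.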
# [2] = Cytotoxicity against LPS-stimulated mouse RAW264.7 cells assessed as cell viability at 1 to 25 uM pretreated for 15 mins before LPS challenge measured after 24 hrs by MTT assay; type: cell-based; conditions: LPS-stimulated RAW264.7 cells, read-out: Activity
# Summary of the method: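 RAW 264.7 cells plated at 10⁵ cells/well, treated with compound at 1–25 in the presence of LPS 250 ng/ml for 24 h. MTT then added for 4 h at 37 °C, formazan extracted in DMSO, absorbance read at 540 nm. Viability expressed relative to untreated controls. Triplicate wells, at least three independent experiments.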
IC50 [1],SMILES,"viability at 24 h, up to 25 µM [2]",inhibition [1]
> 25 µM,C[C@@]12CCC[C@@](C)(C(=O)OCc3ccccc3)[C@H]1CC[C@]13CC(=O)O[C@H](CC[C@H]12)C3,50%,–
> 25 µM,COC(=O)[C@]1(C)CCC[C@@]2(C)[C@@H]3CC[C@@H]4C[C@@]3(CC[C@@H]21)C[C@H]4C=O,90%,–
10 µM,COC(=O)[C@]1(C)CCC[C@@]2(C)C3=CC[C@@H]4C[C@@]3(CC[C@H]12)C[C@]4(O)COC(=O)c1ccco1,99%,–
> 25 µM,C=C1[C@@H]2CC=C3[C@@](CC[C@@H]4[C@](C)(C(=O)OC)CCC[C@@]34C)(C2)[C@H]1O,67%,–
> 25 µM,COC(=O)[C@]1(C)CCC[C@@]2(C)[C@@H]3CC[C@@H]4C[C@]3(C=C4C)CC[C@@H]21,100%,–
25 µM,C=C1C[C@@]23CC[C@H]4[C@@](C)(CCC[C@@]4(C)C(=O)OC)[C@@H]2CC[C@@H]1C3 [KAURENOIC ACID METHYL ESTER],90%,–
17 µM,COC(=O)[C@]1(C)CCC[C@@]2(C)[C@@H]3CC[C@@H]4C[C@@]3(CC[C@@H]21)C[C@@]41COS(=O)O1 (stereo partly specified),95%,–
12 µM,C[C@@]12CCC[C@@](C)(C(=O)OCc3ccccc3)[C@H]1CC[C@]13CC(=O)[C@H](CC[C@H]12)C3,95%,–
12 µM,C=C1C[C@@]23CC[C@@H]4[C@](C)(COC(C)=O)CCC[C@@]4(C)[C@@H]2CC[C@@H]1C3,99%,–
10 µM,C=C1C[C@@]23CC[C@@H]4[C@](C)(CO)CCC[C@@]4(C)[C@@H]2CC[C@@H]1C3,80%,–
> 25 µM,COC(=O)[C@]1(C)CCC[C@@]2(C)[C@@H]3CC[C@@H]4C[C@@]3(CC[C@@H]21)[C@@H](OC(C)=O)C4=O,99%,–
> 25 µM,COC(=O)[C@]1(C)CCC[C@@]2(C)[C@@H]3CC[C@@H]4C[C@@]3(CC[C@@H]21)C(=O)OC4=O,95%,–
> 25 µM,"C=C1C[C@@]23CC[C@H]4[C@@](C)(CCC[C@@]4(C)C(=O)O)[C@@H]2CCC1C3 (single isomer, unassigned) [KAURENOIC ACID]",70%,–
5 µM,C[C@@]12CCC[C@@](C)(C(=O)OC[Si](C)(C)C)[C@H]1CC[C@]13CC(=O)O[C@H](CC[C@H]12)C3,95%,Dose-dependent effect
> 25 µM,COC(=O)[C@]1(C)CCC[C@@]2(C)[C@@H]3CC[C@@H]4C[C@@]3(CC[C@@H]21)C[C@H]4/C=N/O,25%,–
10 µM,C=C1C[C@@]23CC[C@@H]4[C@](C)(COC(C)=O)CCC[C@@]4(C)C2=CC[C@@H]1C3,90%,–
> 25 µM,C=C1C[C@@]23CC[C@H]4[C@@](C)(CCC[C@@]4(C)C(=O)OCc4ccccc4)[C@@H]2CC[C@@H]1C3 [KAURENOIC ACID BENZYL ESTER],46%,–
> 25 µM,COC(=O)[C@]1(C)CCC[C@@]2(C)[C@@H]3CC[C@@H]4C[C@@]3(CC[C@@H]21)[C@@H](O)C4=O,95%,–
> 25 µM,COC(=O)[C@]1(C)CCC[C@@]2(C)[C@@H]3CC[C@@H]4C[C@@]3(CC[C@@H]21)C[C@]4(C)OC,90%,–
25 µM,COC(=O)[C@]1(C)CCC[C@@]2(C)C3=CC[C@@H]4C[C@]3(C=C4C=O)CC[C@H]12,18%,–
> 25 µM,COC(=O)[C@]1(C)CCC[C@@]2(C)[C@@H]3CC[C@@H]4C[C@]3(C=C4/C=N/O)CC[C@@H]21,99%,–
> 25 µM,C=C1C[C@@]23CC[C@H]4[C@@](C)(CCC[C@@]4(C)C(=O)OC[Si](C)(C)C)[C@@H]2CC[C@@H]1C3,95%,–
5 µM,COC(=O)[C@]1(C)CCC[C@@]2(C)[C@@H]3CC[C@@H]4C[C@]3(C=C4C=O)CC[C@@H]21,76%,–
> 25 µM,COC(=O)[C@]1(C)CCCC2(C)[C@@H]3CC[C@@H]4C[C@@]3(CC[C@@H]21)C[C@@]41CO1 (stereo partly specified),66%,–
> 25 µM,C=C1[C@@H]2CC[C@H]3[C@]4(C)CCC[C@@](C)(C(=O)Nc5ccccc5)[C@H]4CC[C@]3(C2)[C@H]1OC(C)=O,85%,–

IC50 [1],SMILES,"viability at 24 h, up to 25 µM [2]",inhibition [1]
> 25 µM,COC(=O)[C@]1(C)CCC[C@@]2(C)[C@@H]3CC[C@@H]4C[C@@]3(CC[C@@H]21)C[C@]4(C)Cl,82%,–
14 µM,COC(=O)[C@]1(C)CCC[C@@]2(C)[C@@H]3CC[C@@H]4C[C@@]3(CC[C@@H]21)[C@H]1O[C@@]41C,95%,–
10 µM,C=C1C(=O)[C@@]23CC[C@@H]4[C@](C)(C(=O)OC)CCC[C@@]4(C)C2=CC[C@@H]1C3,50%,–
> 25 µM,C[C@@]1(CO)CCC[C@]2(C)[C@@H]1CC[C@@]13C[C@@H](CC[C@H]12)[C@@](C)(O)C3,95%,–
> 25 µM,COC(=O)[C@]1(C)CCC[C@@]2(C)[C@@H]3CC[C@@H]4C[C@@]3(CC[C@@H]21)CC4=O,98%,–
> 25 µM,C=C1[C@@H]2CC[C@H]3[C@]4(C)CCC[C@@](C)(C(=O)OC)[C@H]4CC[C@]3(C2)[C@H]1OC(C)=O,40%,–
5 µM,C=C1C[C@@]23CC[C@@H]4[C@](C)(C(=O)OC)CCC[C@@]4(C)C2=CC[C@@H]1C3 [GRANDIFLORENIC ACID METHYL ESTER],100%,Dose-dependent effect
15 µM,C=C1C[C@@]23CC[C@@H]4C(C)(C(=O)O)CCC[C@@]4(C)C2=CC[C@@H]1C3 (stereo partly specified),90%,–
> 25 µM,C=C1[C@@H]2CC=C3[C@@](CC[C@@H]4[C@](C)(C(=O)OC)CCC[C@@]34C)(C2)[C@H]1OC(C)=O,50%,–
> 25 µM,COC(=O)[C@]1(C)CCC[C@@]2(C)C3=CC[C@@H]4C[C@@]3(CC[C@H]12)C[C@]4(O)CO,35%,–
> 25 µM,C=C1[C@@H]2CC[C@H]3[C@]4(C)CCC[C@@](C)(C(=O)OC)[C@H]4CC[C@]3(C2)[C@H]1OC(=O)CCCCCCCCCCC,95%,–
> 25 µM,C=C1C[C@@]23CC[C@@H]4[C@](C)(CO)CCC[C@@]4(C)C2=CC[C@@H]1C3,50%,–
> 25 µM,COC(=O)[C@]1(C)CCC[C@]2(C)[C@@H]1CC[C@@]13C[C@@H](C[C@@H]4O[C@@]412)[C@]1(CO1)C3,99%,–
5 µM,C=C1[C@@H]2CC[C@H]3[C@]4(C)CCC[C@@](C)(C(=O)OC)[C@H]4CC[C@]3(C2)[C@H]1O,97%,Dose-dependent effect
> 25 µM,C=C1[C@@H]2CC[C@H]3[C@]4(C)CCC[C@@](C)(C(=O)O)[C@H]4CC[C@]3(C2)[C@H]1OC(C)=O,58%,–
> 25 µM,C=C1C[C@@]23CC[C@@H]4[C@](C)(COS(=O)OC[C@]5(C)CCC[C@]6(C)[C@@H]5CC[C@]57CC(=C)[C@H](CC[C@H]56)C7)CCC[C@@]4(C)[C@@H]2CC[C@@H]1C3,99%,–
> 25 µM,COC(=O)[C@]1(C)CCC[C@@]2(C)C3=CC[C@@H]4C[C@@]3(CC[C@H]12)C[C@H]4C,95%,–
> 25 µM,COC(=O)[C@]1(C)CCC[C@@]2(C)[C@@H]3CC[C@@H]4C[C@@]3(CC[C@@H]21)C[C@H]4C [DIHYDRO KAURENOIC ACID METHYL ESTER],72%,–
> 25 µM,COC(=O)[C@]1(C)CCCC2(C)[C@@H]3CC[C@@H]4C[C@@]3(CC[C@@H]21)C[C@]41CO1 (stereo partly specified),90%,–
4 µM,C=C1C(=O)[C@@]23CC[C@H]4[C@@](C)(CCC[C@@]4(C)C(=O)OC)[C@@H]2CC[C@@H]1C3,32%,–
5 µM,COC(=O)[C@]1(C)CCC[C@@]2(C)[C@@H]3CC[C@@H]4C[C@@]3(CC[C@@H]21)C[C@@]4(O)CO,69%,–
> 25 µM,C=C1C[C@@]23CC[C@@H]4[C@](C)(C(=O)OCc5ccccc5)CCC[C@@]4(C)C2=CC[C@@H]1C3 [GRANDIFLORENIC ACID BENZYL ESTER],23%,–
> 25 µM,COC(=O)[C@]1(C)CCC[C@@]2(C)[C@@H]3CC[C@@H]4C[C@@]3(CC[C@@H]21)C[C@]41COS(=O)O1 (stereo partly specified),60%,–
> 25 µM,C=C1[C@@H]2CC[C@H]3[C@]4(C)CCC[C@@](C)(C(=O)O)[C@H]4CC[C@]3(C2)[C@H]1O,100%,–
